MT1-MMP act inh = blocks activation of human MT1-MMP | GFP/RFP ratio change, % at 20 µM | HT1080 RFP-PRO-GFP cells, GFP/RFP ratio fluorescence, overnight; percent of plate control window, DMSO zero | P50281 | AID 651647 | 0.061% of 360,000 active;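 active = GFP/RFP ratio change of at least 30% with cell ATP level not reduced by more than half and red fluorescence within 50% of control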
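Assay system: RFP-PRO-GFP reporter HT1080 cells; read-out basis: GFP/RFP fluorescence ratio; benchmarks: DMSO wells and RFP-L50D-GFP cells; doses: 20 µM single dose, 1% DMSO; schedule: overnight cell settling, then overnight compound exposure, 37 °C, 5% CO2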
MPTP block = inhibitors of mitochondrial permeability transition pore | isolated mouse mitochondria, Ca2+ swelling absorbance, 30 min | inhibition, % at 10 µM | 1.4% of 360,000 active | AID 602449;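 active = inhibition of 50% or more, scaled per plate between neutral and stimulator controls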;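 note: 0% = DMSO wells given calcium and 100% = 1 mM EGTA wells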
ADAM10 inh = inhibitors of human ADAM10; inhibition, % at 7 µM; recombinant ADAM10, EDANS/DABCYL FRET peptide cleavage, 3 h; AID 720582; 0.62% of 370,000 active;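 active = inhibition above a per-campaign cutoff equal to the mean of compounds falling between control-based bounds plus 3 SD, cut at about 20% in these data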;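 note: 0% = DMSO wells while the 100% control is not disclosed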
GRIN3A LBD mod = modulators (binders) of human NR3A ligand-binding domain; Tm shift relative to glycine control, % at 25 µM; NR3A LBD differential scanning fluorimetry, Tm shift; 0% = protein alone, 100% = glycine-bound protein; 2.5% of 340,000 active;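 active = melting temperature shift of at least 10% of the positive control shift, at one fixed dose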
ADAM17 inh = inhibits human ADAM17; P78536; recombinant ADAM17, EDANS/DABCYL FRET peptide cleavage; inhibition, % at 6.95 µM; 0.83% of 370,000 active;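 active = inhibition above the mean of compounds lying between control limits plus 3 SD, set per campaign, cut at about 8.5% in these data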;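 note: 0% = DMSO-only wells as the low control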
Target sequence (P78536 215-824 limits assumed): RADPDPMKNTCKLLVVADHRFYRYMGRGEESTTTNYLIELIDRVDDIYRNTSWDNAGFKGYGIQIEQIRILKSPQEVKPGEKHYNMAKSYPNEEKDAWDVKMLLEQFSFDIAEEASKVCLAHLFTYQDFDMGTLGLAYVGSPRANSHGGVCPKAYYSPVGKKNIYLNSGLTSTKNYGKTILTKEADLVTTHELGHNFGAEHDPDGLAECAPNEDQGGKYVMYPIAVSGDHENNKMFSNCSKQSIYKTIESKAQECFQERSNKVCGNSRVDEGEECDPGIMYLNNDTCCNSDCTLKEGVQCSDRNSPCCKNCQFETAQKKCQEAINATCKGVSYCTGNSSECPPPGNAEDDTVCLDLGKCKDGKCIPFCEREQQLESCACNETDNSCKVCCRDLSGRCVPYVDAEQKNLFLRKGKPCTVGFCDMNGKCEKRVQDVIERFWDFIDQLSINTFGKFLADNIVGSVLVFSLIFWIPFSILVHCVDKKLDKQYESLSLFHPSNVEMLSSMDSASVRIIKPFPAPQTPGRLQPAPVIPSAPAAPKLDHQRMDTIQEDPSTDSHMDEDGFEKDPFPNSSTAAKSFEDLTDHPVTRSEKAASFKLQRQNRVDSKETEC
SKN-1 inh = inhibitors of C. elegans SKN-1. C. elegans VP596 Pgst-4::GFP/RFP ratio, acrylamide-induced, 24 h. 0.49% of 360,000 active. inhibition, % at 21.8 µM. AID 624304;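 active = interference check ratio from 0.5 to 1.5 plus GFP to RFP signal ratio inhibition reaching or exceeding a fixed threshold, cut at about 30% in these data, passing the limit was not always enough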
ADAM10 confirm = confirmation of inhibitors of human ADAM10; 1% of 2,100 active; ADAM10 QFRET peptide cleavage, EDANS fluorescence; inhibition, % at 6.95 µM; AID 743208; shares compounds with ADAM10 inh;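 active = inhibition above about 20% chosen separately for each screening run, limit read from the data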;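 note: 0% = DMSO wells and 100% = marimastat wells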
ADAM17 counter = ADAM17 inhibition, counter-screen for ADAM10 exosite hits | AID 743214 | ADAM17 QFRET peptide cleavage, EDANS fluorescence | shares compounds with ADAM10 inh | inhibition, % at 6.95 µM | 0.5% of 2,100 active;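 active = mean triplicate inhibition above the solvent-only control wells' mean plus 3 SD, cut at about 12% in these data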;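 note: 0% = DMSO wells and 100% = marimastat wells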
The depositor's hits bear a star; i = inactive; · = no result shown; ! = a repeat was not active. An excerpt weighted towards active compounds, which were near 4.7% of everything screened.

SMILES	MT1-MMP act inh	MPTP block	ADAM10 inh	GRIN3A LBD mod	ADAM17 inh	SKN-1 inh	ADAM10 confirm	ADAM17 counter
Cc1ccc(C)c(OCCC(=O)OCC(=O)Nc2ccc(C)c(S(=O)(=O)N3CCCCC3)c2)c1	4.8	3.7	26.9*	1.9	-11.0	9.8	8.7	3.0
CCc1ccc2[nH]c(=O)c(CN(CCCN3CCOCC3)C(=O)Nc3ccc(F)cc3)cc2c1	0.8	-1.4	-18.2	-0.4	-6.7	-6.6	·	·
CC(O)(c1ccc(F)c(F)c1)c1nc(-c2cc(F)cc(F)c2)cs1 (configuration not stated)	6.9	3.9	20.0*	·	5.2	17.3	3.6	1.6
COc1ccc(OC)c(N(CC(=O)NC2CCCC2)S(=O)(=O)c2ccc(OC)c(OC)c2)c1	1.9	2.7	-9.5	-2.5	-0.4	-7.4	·	·
Nc1[nH]c(C(=O)c2ccccc2)c(-c2ccc3c(c2)OCO3)c1C(=O)NCCc1c[nH]c2ccccc12	·	·	26.8*	·	8.2	·	6.2	3.0
CCOc1ccccc1NC(=O)Nc1ccncc1	2.4	-1.6	1.6	-0.7	4.9	-19.5	·	·
COc1cc(CNc2nc3c(C)cc(C)cc3s2)ccc1O	-1.8	1.1	21.8*	0.6	3.9	0.1	0.0	-0.2
O=C(O)c1ccc(C#Cc2cccc(F)c2)cn1	·	·	26.0*	·	-3.2	·	0.7	0.5
O=C(NCC1CC1)c1csc(COCCO)n1	0.0	1.0	0.2	·	4.0	4.4	·	·
CCOC(=O)c1ccc(N/C(=N\S(=O)(=O)c2ccccc2C)c2ccccc2)cc1	-0.5	-8.9	21.3*	-4.2	4.2	6.2	2.5	0.9
COc1cccc(C(C)(O)c2nc(-c3ccccc3)cs2)c1 (configuration not stated)	-6.3	3.1	4.0	·	0.2	17.9	·	·
O=C1c2ccccc2-c2onc3ccc(NCc4ccco4)c1c23	77.5	6.4	·	-2.1	·	58.5	·	·
CCN(CC)c1ccc(NC(=O)CSc2nc3ccccc3c(=O)n2-c2ccc(C)cc2)cc1	·	·	38.4*	·	5.4	·	12.8	6.2
Cn1c(CNc2cccc(Cl)c2)nnc1SCC(=O)OC1CCCCC1	3.9	1.0	4.0	2.6	-2.1	10.9	·	·
Cc1ccc(NC(=O)Nc2ccc3c(c2)[C@]2(CC(=O)N(CC(C)C)C2c2ccccc2)C(=O)N3C)cc1Cl (some centres not stated)	·	·	21.7*	·	9.5*	·	7.4	2.4
OC(c1ccccc1)(c1nc(-c2ccc(F)c(Cl)c2)cs1)C(F)(F)F (configuration not stated)	2.0	2.2	22.2*	·	7.7	24.1	9.3	2.9
CCOC(=O)[C@@H]1[C@H]2COc3ccc(Br)cc3[C@H]2N2C(=O)N(c3cccc(F)c3)C(=O)[C@]12C	0.2	0.0	20.0*	-1.6	5.1	0.0	4.2	1.2
N#Cc1c(C(F)(F)F)cc(-c2ccc(F)cc2)[nH]c1=O	0.5	4.4	i	-0.4	-401.0	-15.3	·	·
CN(C)c1cccc2c(S(=O)(=O)NCc3ccc(S(N)(=O)=O)cc3)cccc12	6.7	4.2	-24.6	0.2	-12.8	0.1	·	·
Cc1ccc(C(=O)COc2ccccc2C(=O)Nc2ccccc2)cc1	-3.5	4.1	0.3	2.4	-1.4	2.9	·	·
O=C(COc1cccc2ccccc12)Nc1ccc(Cl)cc1C(=O)O	-0.5	37.7	4.9	2.2	-0.8	9.4	·	·
CCCN(CCC)C(=S)NC(=O)c1ccc(-c2ccccc2)cc1	3.1	1.6	24.5*	-1.6	5.3	-1.0	3.4	0.9
COc1ccc(C(=S)Nc2ccc(C)cc2)cc1	2.6	-0.8	1.4	-35.4	-0.6	8.2	·	·
O=C(NNC(=O)c1sc2ccccc2c1Cl)Nc1ccc(Cl)cc1	12.3	1.1	19.8*	6.2	5.1	18.1	0.2	0.3
O=C(/C=C/c1ccccc1)NC(NC(=S)Nc1cccc(O)c1)C(Cl)(Cl)Cl (configuration not stated)	2.5	25.0	21.5*	20.6*	5.6	20.1	7.7	1.8
SMILES	MT1-MMP act inh	MPTP block	ADAM10 inh	GRIN3A LBD mod	ADAM17 inh	SKN-1 inh	ADAM10 confirm	ADAM17 counter
Cc1ccc(NC(=O)c2cc3c(s2)CCCC3)cc1	-0.5	4.2	1.0	-3.8	1.1	31.7	·	·
Nc1c(Cl)cc(-c2csc(N3CCCC3c3nc4cc(Cl)c(Cl)cc4n3CCCO)n2)cc1Cl (configuration not stated)	-2.0	0.1	4.5	4.4	0.2	9.4	·	·
CC1Cc2ccccc2N1C(=O)c1ccc(N2CCCC2)c([N+](=O)[O-])c1 (configuration not stated)	3.4	2.4	24.1*	1.8	5.2	7.5	1.4	0.3
COc1ccc(/C=C/C(=O)NCCSCc2ccco2)cc1	0.4	-0.3	5.2	4.8	-0.6	-3.6	·	·
O=S(=O)(NCC(c1ccc2c(c1)OCO2)N1CCOCC1)c1ccc(Br)cc1 (configuration not stated)	1.0	-2.4	-2.2	0.6	3.3	7.8	·	·
Cc1ccc(S(=O)(=O)N2CCCCC2)cc1NC(=O)COC(=O)Cc1cccc2ccccc12	5.2	1.0	20.4*	-0.1	7.3	-2.6	6.6	2.0
O=C(CP(=O)(c1ccccc1)c1ccccc1)Nc1cccc(CP(=O)(c2ccccc2)c2ccccc2)c1	-5.4	-0.3	13.5	-3.3	3.4	-6.3	·	·
COc1cccc(OCC(=O)NNC(=O)c2cccs2)c1	-1.6	-0.7	4.7	-2.7	-3.8	-15.5	·	·
COc1ccc(N(C)C(=O)c2oc(=O)c3ccccc3c2-c2ccc(C)cc2)c(OC)c1	-6.4	3.1	21.8*	-1.9	1.8	6.0	2.2	0.8
S=c1nc2ccccc2c2nc(-c3ccccc3)[nH]n12	16.0	2.1	21.3*	-9.8	1.7	-16.9	-3.1	-0.7

Assay outcomes (PubChem BioAssay)
